This passage reports yeast fitness results from the RNAGym collection of RNA variant scans (doi:10.1126/science.aae0568).

This sample holds only a part of the variants without activity. Some results are limits rather than exact numbers.

Sequences and labels used below:
B1: tRNA (parent)
chain: GUUCCGUUGGCGUAAUGGUAACGCGUCUCCCUCCUAAGGAGAAGACUGCGGGUUCGAGUCCCGUACGGAACG

Variants of B1 are the subject of this data set. Nature of the data set: yeast fitness relative to wild type (ratio to wild type); higher = fitter; tRNA-Arg(CCU), competitive growth, 37 C, YPD. Put shortly:
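Changes in genotype frequencies gave Darwinian fitness relative to wild type. Frequencies were read by 100-nucleotide paired-end sequencing of gene amplicons before and after pooled Saccharomyces cerevisiae strains, carrying tRNA-Arg(CCU) gene variants at the native locus, were competed in YPD at 37°C for 24 hours in six replicates. A genotype was kept only with ≥ 100 starting reads, and estimates < 0.5 were set to 0.5.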
With GUUCAGUUGGCGUAAUGGUACCGAGUCUCCCUCCUAAGGAGAAGACUGCGGGUUCGAGUCCCGUACGGAUCG [C5A A21C C24A A70U], the yeast fitness was no more than 0.5.
The result for GUUCAGUUGGCGUAAUGGUAACGCGUCUCCCUCCUAAGGCGAAGAUUGCGGCUUCGAGUCCCGUACGGACCG [C5A A40C C46U G52C A70C] reads no more than 0.5.
The result for GUUCAGUUGGCGUAAUGGUAACGCGUCUCCCUCCUACGGAGAAGACUGAGGGUUCGAGUCCCGUACGUAACG [C5A A37C C49A G68U] reads no more than 0.5.
GUUCAGUUGGAGUAAUGGUAACGCGUCUCUAUCCUAAGGAGAAGACUGCGGGUUCGAGUCACGUACGGAACG [C5A C11A C30U C31A C61A]: the yeast fitness is no more than 0.5.
The figure for GUUCAGUUGGCGUAAUGGUAACGCGUCUCCCUCCUAAGGAGAAGACUGCGGGUUCGAGUCCCGUGCGGAACG [C5A A65G] is 0.978.
The result for GUUCAGUUGGCGUAAUGGUAACGCGUCUCCCUCCUAAGGAGAAGACUGCGGGUUCGAGUCCCGUACGGCACG [C5A A69C] reads 0.919; that for GUUCAGUUGGCGUAAUGGUAACGCGUCUCCCUCCUAAGGGGAAGAAUGCGGGUUCGAGUCCCGUACGGAACG [C5A A40G C46A], 0.773; that for GUUCAGUUGGCGUAAUGGUAUCGCGUCUCCCUCCUAAGGAGAAGACUGCGGGUUAGAGUCCCGUACGGAACG [C5A A21U C55A], 0.572.
In the case of GUUCAGUUGGCGUAAUGGUAACGCGUCUCCCUCCUAAGGUGAAGACUGCGGGUUCGAGUCCCGUACGGAACG [C5A A40U], the yeast fitness was 0.849.
The figure for GUUCAGUUGGAGUAAUGGUAACGCGUCUCCCUCAUAAGGUGAAGACUGCGGGUUCGAGUCCCGUACGGAACG [C5A C11A C34A A40U] is 0.696; for GUUCAGUUGGCGUAAUGGUACCGCGUCUCCCUCGUAAGGAGAAGACUGCGGAUUCGAGUCCGGUACGGAACG [C5A A21C C34G G52A C62G] it is 0.565; for GUUCAGUUGGCGUAAUGGUACCGCGUCUCGCUCUUAACGAGAAGACUGUGGGUUUGAGUCCCGUACGGACCG [C5A A21C C30G C34U G38C C49U C55U A70C] it is no more than 0.5.
As to GUUCAGUUGGCGUAAUGGUACCGCGUCUCCCUCCUAAGGAGACGACUACGGGUUCGAGUCCCGUAAGGAACG [C5A A21C A43C G48A C66A], the yeast fitness is no more than 0.5.
Turning to GUUCAGUUGGCGUAAUGGUACCGCGUCUCCCUCCUAAGGAGAAGACUGCGGGUCCGAGUCCCGUACGGAACG [C5A A21C U54C], the yeast fitness is no more than 0.5.
The result for GUUCAGUUGGCGUAAUGGUAGCGCGUCUCCGUCCUAAGGAGAAGACUGCGGGUUCGAGUCCCGUACGGAACG [C5A A21G C31G] reads 0.62.
The result for GUUCAGUUGGCGUAAUGGUAGCGCGUCUCCCUCCUAAGGAGAAGACUGCGGGUUCGAGUCCCGUACGGAACG [C5A A21G] reads 0.942; that for GUUCAGUUGGCGUAAUGGUACCGCGUCUCCCUCCUAAGGAGAAGACUGCGGGUGCGAGUUCCGUACGGAACG [C5A A21C U54G C60U], no more than 0.5; that for GUUCAGUUGGCGUAAUGGUAACGCGUCUCCCUCCUAAGGAGAAGCCUGCGGGUUCGAGUCCCGUACGGAACG [C5A A45C], 0.81.
With GUUCAGUUGGCGUAAUGGUAACGCGUCUCCCUCCUACCGAGAAGACUGCGGGUUUGAGUCCCGUACGGAACG [C5A A37C G38C C55U], the yeast fitness is 0.598.
The figure for GUUCAGUUGGCGUAAUGGUAACGCGUCUCCCUCCUAAGGAGAAGACUGCGGGUUCGGGUGCCGUACGGAACG [C5A A57G C60G] is no more than 0.5.
On to GUUCAGUUGGCGUAAUGGUAACGCGUCUCCCUCCUAAGGAGAAGACUGCGGGUUCGUGUCCCGUACGGAACG [C5A A57U], for which the yeast fitness stood at 0.669.
The figure for GUUCAGUUGGCGUAAUGGUAACGCGUCUCCCUCCUAGGGAGAAGACUGCGGGUUCGAGUCCCGUACGGAACG [C5A A37G] is 0.7; for GUUCAGUUGGCGUAAUGGUAGCACGUCUCCCUCCUAAGGAGAAGACUGCGGGUUCGAGUCCCGUACCGAACG [C5A A21G G23A G67C] it is 0.591.
The figure for GUUCAGUUGGCGUAAUGGUAACGCGUCUCCCUCCUAAGGAGAAGUCUGUGGGUUCGAGUCCCGUACGGAACG [C5A A45U C49U] is 0.64; for GUUCAGUUGGCGUAAUGGUAACGCGUCUCCCUCCUAAGGUGAAGACUGCGGGUUCGAGUUGCGUACGGAACG [C5A A40U C60U C61G] it is 0.525.
Take GUUCAGUUGGCGUAAUGGUUACACGUCUCCCUCCUAAGGAGAAGACUGCGGGUUCGAGUCCCGUAUGGAACG [C5A A20U G23A C66U]: the yeast fitness was no more than 0.5.
The figure for GUUCAGUUGGCGUAAUGGUAACGCGUCUCCCUCCUAAGGAGAAGACUGCGGGUUCGAGUCCCGUCCGAAACG [C5A A65C G68A] is 0.628; for GUUCAGUUGGCGUAAUGGUAACGCGUCUCCCUCCUAAGGAGAAGACUGCGGGUUCGAGUCCCGUCCGCAACG [C5A A65C G68C] it is no more than 0.5.
On to GUUCAGUUGGCGUAAUGGUUACGCGUCUCCUUCCUAAGGAGAAGACUGCGGGUUCGAGUCUCGAACGGAACG [C5A A20U C31U C61U U64A], for which the yeast fitness was no more than 0.5.
For the variant GUUCAGUUGGCGUAAUGGUACCGCGUCUCGCUCUUAACGAGAAGACUGUGGGUUCGAGUCCCGUACGGAACG [C5A A21C C30G C34U G38C C49U], the yeast fitness was no more than 0.5.
With GUUCAGUUGGCGUAAUGGUAACGCGUCUCCCUCCUAAGGAGAAGACUGCGGGUUCGGGUCUCGUACGGAACG [C5A A57G C61U], the yeast fitness was no more than 0.5.
The figure for GUUCAGUUGGCGUAAUGGUAACGCGUCUCCCUCCUAAGGAGAAGCGUCCGGGUUCGAGUCCCGCACGGAACG [C5A A45C C46G G48C U64C] is no more than 0.5; for GUUCAGUUGGAGUAAUGGUAACGUGCCUUCGUCCUAAGGAGAAGACUGCGGGUUCGAGUCCCGUACGGAACG [C5A C11A C24U U26C C29U C31G] it is no more than 0.5.
The result for GUUCAGUUGGCGUAAUGGUAACGCGUCUCCCUCCUAAGGAGCAGACAGAGUGUUCGAGUCUCGUACGAAACG [C5A A42C U47A C49A G51U C61U G68A] reads no more than 0.5.
In the case of GUUCAGUUGGCGUAAUGGUAGGGCGUAUCCCUUCUAAGGUGAAGACUGCGGGUUGGAGUCCCGUACGGAACG [C5A A21G C22G C27A C33U A40U C55G], the yeast fitness is no more than 0.5.
The figure for GUUCAGUUGGCGUAAUGGUAACGCGUCUCCCUCCUAAGGAGAAGUCUACGGGUUCAAGUCCCGUACGGAACG [C5A A45U G48A G56A] is 0.706; for GUUCAGUUGGCGUAAUGGUUACGCGUCUCCGUCCUAAGGAGAAGACUGCGGGUUCGAGUCUCGUAUGGAACG [C5A A20U C31G C61U C66U] it is no more than 0.5.
Regarding GUUCAGUUGGCGUAAUGGUAUCGCGUCUCCCUCCUAAGGAGAAGACUGCGGGUUCGAGUCAGGUACGGAACG [C5A A21U C61A C62G], the yeast fitness is no more than 0.5.
